Test results from ChEMBL document CHEMBL3808358, “Rational Design of Small Peptides for Optimal Inhibition of Cyclooxygenase-2: Development of a Highly Effective Anti-Inflammatory Agent” (J Med Chem, 2016).
pIC50: −log10 of the molar value. The source made the active and inactive calls. The rule behind the calls is not given here. Residues, ends and D or L forms follow the SMILES beside them. *: point of attachment. Cbz = O=C(OCc1ccccc1)*

What was measured:
[1] = molecular target: T1, Prostaglandin G/H synthase 1 (Ovis aries, UniProt P05979); test: Inhibition of ovine COX1 assessed as reduction in PGH2-derived PGF2alpha using arachidonic acid as substrate preincubated for 10 mins followed by substrate addition measured after 2 mins by enzyme immunoassay
T1 sequence (P05979 whole entry): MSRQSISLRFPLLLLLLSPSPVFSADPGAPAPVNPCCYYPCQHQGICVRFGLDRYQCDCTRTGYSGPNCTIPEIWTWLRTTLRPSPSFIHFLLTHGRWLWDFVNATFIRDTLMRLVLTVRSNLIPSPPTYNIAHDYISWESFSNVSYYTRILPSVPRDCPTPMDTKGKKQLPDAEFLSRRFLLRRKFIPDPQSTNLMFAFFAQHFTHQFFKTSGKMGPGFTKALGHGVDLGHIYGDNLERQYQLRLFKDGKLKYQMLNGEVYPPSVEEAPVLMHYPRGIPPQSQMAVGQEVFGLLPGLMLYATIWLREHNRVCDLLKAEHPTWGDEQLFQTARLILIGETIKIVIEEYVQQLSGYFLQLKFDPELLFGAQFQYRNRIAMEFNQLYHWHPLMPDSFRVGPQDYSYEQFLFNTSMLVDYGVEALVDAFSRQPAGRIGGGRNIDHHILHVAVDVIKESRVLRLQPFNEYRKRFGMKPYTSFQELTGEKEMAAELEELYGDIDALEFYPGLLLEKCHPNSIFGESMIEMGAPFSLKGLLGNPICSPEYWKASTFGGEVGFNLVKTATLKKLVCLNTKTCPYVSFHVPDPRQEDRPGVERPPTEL
In short: (§1)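 Ovine COX-1 and human recombinant COX-2 with heme are preincubated with inhibitor for 10 min at 37 °C. Arachidonic acid is then added for 2 min at 37 °C. Prostaglandins are quantified by competitive AChE-tracer EIA, read at 420 nm. Four concentrations (10^-5 to 10^-8 M) are tested in triplicate. IC50 is taken from the dose-response curve of the mean % inhibition.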

[2] = molecular target: T2, Prostaglandin G/H synthase 2 (Homo sapiens, UniProt P35354); test: Inhibition of human recombinant COX2 assessed as reduction in PGH2-derived PGF2alpha using arachidonic acid as substrate preincubated for 10 mins followed by substrate addition measured after 2 mins by enzyme immunoassay
T2 sequence (P35354 whole entry): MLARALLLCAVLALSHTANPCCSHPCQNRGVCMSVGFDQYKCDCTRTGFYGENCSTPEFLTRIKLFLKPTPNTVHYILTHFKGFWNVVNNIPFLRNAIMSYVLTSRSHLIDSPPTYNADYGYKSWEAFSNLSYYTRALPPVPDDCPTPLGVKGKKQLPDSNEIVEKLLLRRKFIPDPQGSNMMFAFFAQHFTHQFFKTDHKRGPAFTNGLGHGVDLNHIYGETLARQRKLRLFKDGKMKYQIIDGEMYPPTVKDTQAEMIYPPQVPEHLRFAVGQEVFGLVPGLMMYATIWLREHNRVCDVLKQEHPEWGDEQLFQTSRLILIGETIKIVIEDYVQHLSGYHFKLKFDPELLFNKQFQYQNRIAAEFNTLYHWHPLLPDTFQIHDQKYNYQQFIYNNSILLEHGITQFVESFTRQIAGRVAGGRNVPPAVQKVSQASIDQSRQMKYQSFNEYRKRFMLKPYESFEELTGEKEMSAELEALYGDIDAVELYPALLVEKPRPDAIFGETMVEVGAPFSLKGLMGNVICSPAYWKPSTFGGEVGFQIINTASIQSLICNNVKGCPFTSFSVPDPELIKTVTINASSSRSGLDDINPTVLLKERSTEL

[3] = Selectivity index, ratio of IC50 for ovine COX1 to IC50 for human recombinant COX2; in short: as §1
[4] = molecular target: Prostaglandin G/H synthase 1 (Homo sapiens) (UniProt P23219); test: Inhibition of COX1 in healthy human whole blood assessed as calcium ionophore A23187-stimulated TXB2 level at 1 uM preincubated for 60 mins followed by A23187 addition measured after 30 mins by ELISA; assay type: tissue-based
In short: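 Fresh venous blood from a healthy volunteer is collected in EDTA. 1 mL samples receive compound, indomethacin or DMSO vehicle (final 1 μM). After 60 min, A23187 is added (final 50 μM). After 30 min, samples are centrifuged at 4 °C and TxB2 in plasma is measured by ELISA, read at 420 nm. Samples are run in duplicate.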

Mus musculus [5] = test: Analgesic activity in Swiss albino mouse assessed as reduction in capsaicin-induced paw licking at 10 mg/kg, ip dosed 30 mins before capsaicin injection measured for 10 mins; assay type: functional, organism-based
In short: (§2)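 Swiss albino mice of either sex (25-35 g), kept at 22 ± 2 °C on a 12 h light/dark cycle with free food and water. 5 animals per group. Capsaicin (1.6 μg in 20 μL) is injected into the plantar surface of the hind paw. Pain is scored as the number of paw lickings over 10 min.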

Mus musculus [6] = test: Analgesic activity in Swiss albino mouse assessed as reduction in capsaicin-induced paw licking at 5 to 10 mg/kg, ip dosed 30 mins before capsaicin injection measured for 10 mins; assay type: functional, organism-based; in short: as §2
Mus musculus [7] = test: Antiinflammatory activity in Swiss albino mouse assessed as reduction in carrageenan-induced paw edema at 10 mg/kg, ip dosed 30 mins before carrageenan injection measured up to 300 mins by vernier calliper method relative to control; assay type: functional, organism-based
Mus musculus [8] = test: Analgesic activity in Swiss albino mouse assessed as reduction in formalin-induced paw flinches in neurogenic phase at 5 mg/kg, ip dosed 30 mins before formalin injection measured up to 5 mins; assay type: functional, organism-based
In short: (§3)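 Swiss albino mice of either sex (25-35 g). 20 μL of 2% formalin is injected into the plantar surface of the right hind paw 30 min after treatment. Hind paw flinches are counted for the neurogenic phase (0-5 min) and the inflammatory phase (15-30 min). Results are given as mean ± SEM.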

Mus musculus [9] = test: Analgesic activity in Swiss albino mouse assessed as reduction in formalin-induced paw flinches in inflammatory phase at 5 mg/kg, ip dosed 30 mins before formalin injection measured after 15 to 30 mins; assay type: functional, organism-based; in short: as §3

Chain of Prostaglandin G/H synthase 1 (Homo sapiens) (P23219 whole entry): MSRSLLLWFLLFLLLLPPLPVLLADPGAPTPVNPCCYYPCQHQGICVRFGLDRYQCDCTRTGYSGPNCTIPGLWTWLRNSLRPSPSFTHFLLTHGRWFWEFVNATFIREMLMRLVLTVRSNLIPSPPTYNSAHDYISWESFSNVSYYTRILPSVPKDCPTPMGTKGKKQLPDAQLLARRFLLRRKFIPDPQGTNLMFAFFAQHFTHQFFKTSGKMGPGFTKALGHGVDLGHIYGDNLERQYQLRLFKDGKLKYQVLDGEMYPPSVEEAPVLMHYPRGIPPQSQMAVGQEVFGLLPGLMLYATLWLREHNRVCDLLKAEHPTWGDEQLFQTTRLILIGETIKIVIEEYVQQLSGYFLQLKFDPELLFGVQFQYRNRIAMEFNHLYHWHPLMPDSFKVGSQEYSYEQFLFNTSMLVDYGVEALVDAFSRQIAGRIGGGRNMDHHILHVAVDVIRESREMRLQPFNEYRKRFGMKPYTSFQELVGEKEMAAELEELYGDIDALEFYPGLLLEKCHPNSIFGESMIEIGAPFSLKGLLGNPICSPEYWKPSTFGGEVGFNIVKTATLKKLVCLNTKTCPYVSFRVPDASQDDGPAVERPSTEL

| Structure (SMILES) | pIC50 [1] | pIC50 [2] | Ratio IC50 [3] | also measured |
| --- | --- | --- | --- | --- |
| COC(=O)CNC(=O)[C@@H](NC(=O)OCc1ccccc1)C(C)C (Cbz-Val-Gly-OMe) | < 5.00 | 4.12 |  |  |
| COc1ccc2c(c1)c(CC(=O)O)c(C)n2C(=O)c1ccc(Cl)cc1 |  |  |  | Activity [4]: 2.7 ng/mL; Activity (Mus musculus [5]): Active |
| CC(C)[C@H](NC(=O)OCc1ccccc1)C(=O)NCC(=O)O (Cbz-Val-Gly-OH) | < 5.00 | 4.26 |  |  |
| O=C(O)Cc1ccccc1Nc1c(Cl)cccc1Cl |  |  |  | Activity (Mus musculus [7]): Active; Activity (Mus musculus [8]): inactive; Activity (Mus musculus [9]): Active |
| COC(=O)[C@@H](NC(=O)[C@H](C)NC(=O)CN)C(C)C (H-Gly-Ala-Val-OMe) | < 5.00 | 5.00 | > 1 |  |
| CC(C)[C@H](NC(=O)[C@H](C)NC(=O)CN)C(=O)O (H-Gly-Ala-Val-OH) | 5.05 | 6.70 | 45 |  |
| COC(=O)[C@H](CC(C)C)NC(=O)[C@H](Cc1ccccc1)NC(=O)CNC(=O)CNC(=O)OCc1ccccc1 (Cbz-GGFL-OMe) | < 5.00 | 4.70 |  |  |
| COC(=O)CNC(=O)CNC(=O)OCc1ccccc1 (Cbz-Gly-Gly-OMe) | < 5.00 | 6.00 | > 10 |  |
| O=C(O)CNC(=O)CNC(=O)OCc1ccccc1 (Cbz-Gly-Gly-OH) | < 5.00 |  |  |  |
| CC(C)C[C@H](NC(=O)[C@H](Cc1ccccc1)NC(=O)CNC(=O)CNC(=O)OCc1ccccc1)C(=O)O (Cbz-GGFL-OH) | 5.52 | 6.30 | 6 |  |
| COC(=O)[C@H](CC(C)C)NC(=O)CNC(=O)[C@@H](N)C(C)C (H-Val-Gly-Leu-OMe) | < 5.00 | 5.00 |  |  |
| CC(C)C[C@H](NC(=O)[C@H](Cc1ccccc1)NC(=O)CNC(=O)CN)C(=O)O (H-GGFL-OH) | < 5.00 | 6.40 | > 25 |  |

The next lines start with results.

| pIC50 [1] | pIC50 [2] | Ratio IC50 [3] | Structure (SMILES) | also measured |
| --- | --- | --- | --- | --- |
| < 5.00 | 4.66 |  | COC(=O)[C@H](CC(C)C)NC(=O)[C@@H](NC(=O)[C@H](C)NC(=O)CNC(=O)OCc1ccccc1)C(C)C (Cbz-GAVL-OMe) |  |
| 5.52 | 6.52 | 10 | CC(C)C[C@H](NC(=O)[C@H](C)NC(=O)[C@@H](NC(=O)CNC(=O)OCc1ccccc1)C(C)C)C(=O)O (Cbz-GVAL-OH) |  |
| < 5.00 | 4.25 |  | COC(=O)[C@H](CC(C)C)NC(=O)CNC(=O)[C@@H](NC(=O)OCc1ccccc1)C(C)C (Cbz-Val-Gly-Leu-OMe) |  |
| < 5.00 | 7.10 | > 125 | COC(=O)[C@H](C)NC(=O)[C@H](CC(C)C)NC(=O)CNC(=O)[C@@H](NC(=O)OCc1ccccc1)C(C)C (Cbz-VGLA-OMe) | Activity (Mus musculus [6]): Active |
| 5.10 | 7.00 | 80 | COC(=O)[C@@H](NC(=O)[C@H](C)NC(=O)CNC(=O)OCc1ccccc1)C(C)C (Cbz-Gly-Ala-Val-OMe) | Activity (Mus musculus [6]): Active |
| < 5.00 | 5.10 |  | CC(C)C[C@H](NC(=O)[C@@H](NC(=O)[C@H](C)NC(=O)CNC(=O)OCc1ccccc1)C(C)C)C(=O)O (Cbz-GAVL-OH) |  |
| < 5.00 | 4.55 |  | CC(C)C[C@H](NC(=O)CNC(=O)[C@@H](NC(=O)OCc1ccccc1)C(C)C)C(=O)O (Cbz-Val-Gly-Leu-OH) |  |
| < 5.00 | 5.52 | > 3 | CC(C)[C@H](NC(=O)[C@H](C)NC(=O)CNC(=O)OCc1ccccc1)C(=O)O (Cbz-Gly-Ala-Val-OH) |  |
| < 5.00 | 4.72 |  | COC(=O)[C@H](CC(C)C)NC(=O)[C@H](C)NC(=O)[C@@H](NC(=O)CNC(=O)OCc1ccccc1)C(C)C (Cbz-GVAL-OMe) |  |
| 6.52 | 7.30 | 6 | CC(C)C[C@H](NC(=O)CNC(=O)[C@@H](NC(=O)OCc1ccccc1)C(C)C)C(=O)N[C@@H](C)C(=O)O (Cbz-VGLA-OH) |  |
